Published values of several laboratories.
Compare with care: the assays were run in different laboratories.
Effect on: cell growth or viability

| SMILES | cell line | test | setting | CC50 [µM] |
| --- | --- | --- | --- | --- |
| Nc1nc(O)c2ncn(COC(CO)CO)c2n1 | HFF | ATP luminescence | – | > 150 |
| O=c1[nH]c2cc(-c3ccccc3)ccc2c(=O)n1O | HFF | MTS | 7 days | 29 |
| N#Cc1nc(-c2ccccc2)oc1N1CCCC1CO (stereo not shown) | HFF | ATP luminescence | – | > 150 |
| O=C(CN1C(=O)Cc2c([nH]c3ccc(Br)cc23)-c2ccc(Cl)cc21)NCCN1CCCCC1 | J774 | WST-1 | 24 h | ≤ 10 |
| Cc1ccc(S(=O)(=O)c2nc(S(=O)(=O)NCc3ccccc3)sc2Cl)cc1 | HFF | ATP luminescence | – | 106 |
| O=C1Cc2c([nH]c3ccc(Br)cc23)-c2ccc(Cl)cc2N1 | J774 | WST-1 | 24 h | > 200 |
| Nc1ccn(C[C@@H](CO)OCP(=O)(O)O)c(=O)n1 | HFF | ATP luminescence | 14 days | 60 |
| O=c1[nH]c2sc(-c3ccc(Cl)cc3)cc2c(=O)n1O | HFF | MTS | 7 days | > 50 |
| CCN(CC)CCNC(=O)CN1C(=O)Cc2c([nH]c3ccc(Br)cc23)-c2ccc(Cl)cc21 | J774 | WST-1 | 24 h | ≤ 10 |
| Cc1ccc(-c2nc(C#N)c(N(C)S(=O)(=O)c3ccc(C)cc3)o2)cc1 | HFF | ATP luminescence | – | 83.8 |
| O=C(CN1C(=O)Cc2c([nH]c3ccc(Br)cc23)-c2ccc(Cl)cc21)NCCN1CCNCC1 | J774 | WST-1 | 24 h | ≥ 100 |
| O=c1[nH]c2cc(-c3ccc(Cl)cc3)sc2c(=O)n1O | HFF | MTS | 7 days | > 50 |
| CN(C)c1ccc(C(=C2C=CC(=[N+](C)C)C=C2)c2ccc(N(C)C)cc2)cc1 | J774 | ATP luminescence | 72 h | 4.91 |
